Measured values as given in the RNAGym collection of RNA variant scans (doi:10.1126/science.aae0568).
Fewer inactive variants are shown than the library holds.

B1: tRNA (parent)
chain: GUUCCGUUGGCGUAAUGGUAACGCGUCUCCCUCCUAAGGAGAAGACUGCGGGUUCGAGUCCCGUACGGAACG

Variants of: B1
Assay: yeast fitness relative to wild type (ratio to wild type); higher = fitter; tRNA-Arg(CCU), competitive growth, 37 C, YPD
Method in brief: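 Variants of the tRNA-Arg(CCU) gene were chemically synthesised with a 3% per-site mutation rate across 69 sites and placed at the native genomic locus in Saccharomyces cerevisiae. Six parallel replicates of the pooled strains were competed in YPD at 37°C for 24 hours, and gene amplicons from the start and end populations were read by 100-nucleotide paired-end sequencing. Darwinian fitness relative to wild type was derived from changes in genotype frequencies. Genotypes required ≥ 100 starting reads, and estimates < 0.5 were set to 0.5.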
With U19A C29A U32A U54C C55G C60G the yeast fitness was no more than 0.5. Work on U19C A65C yielded a yeast fitness of 0.888. Variant U19C C31A A36C G44A A57U has a yeast fitness of no more than 0.5. In the case of U19A C34G A40G, the yeast fitness is reported as no more than 0.5. U19C A43U A69U showed a yeast fitness of 1.09. Variant U19A U32C has a yeast fitness of 0.848. Variant U19C C30U G56A A69C has a yeast fitness of no more than 0.5. In the case of U19C A21G, the yeast fitness is reported as 0.906. With U19C C31A C66U the yeast fitness was 0.555. U19A C27A G52C gave a yeast fitness of no more than 0.5. With U19A G52A the yeast fitness was 0.679. With U19A G39A G63C the yeast fitness was no more than 0.5. U19A C27G C31U C62U showed a yeast fitness of no more than 0.5. For U19C G50C, the yeast fitness was 0.613. With U19C C29U C61U G68C the yeast fitness was no more than 0.5. U19A U59C C61A U64C gave a yeast fitness of no more than 0.5. U19C C55U C61G gave a yeast fitness of 0.596. Variant U19C A57U has a yeast fitness of 0.658. U19C C24G A37U G56A A65C gave a yeast fitness of no more than 0.5. U19C A21G U26G G39C C46A A70C showed a yeast fitness of no more than 0.5. U19C A20U A43U showed a yeast fitness of 0.66. U19C C66U A69C gave a yeast fitness of 0.685. U19C A20U G56A showed a yeast fitness of 0.724. With U19A C24A G48C the yeast fitness was no more than 0.5. Work on U19C C22U G67A yielded a yeast fitness of 0.772. U19A U53C showed a yeast fitness of 0.806. In the case of U19C G25C G51C C60U, the yeast fitness is reported as no more than 0.5. In the case of U19A C24A C30G C34U G51A G52C C66U, the yeast fitness is reported as no more than 0.5. Variant U19C A45C C55U has a yeast fitness of 0.518. U19C C34U A43U A70C gave a yeast fitness of 0.572. Variant U19A C27U C29U has a yeast fitness of 0.697. With U19A C49U G67A the yeast fitness was 0.666. U19C A36C G41C C66A gave a yeast fitness of no more than 0.5. U19A C30G A40C G67C gave a yeast fitness of no more than 0.5. U19C A20C C31G C49G gave a yeast fitness of no more than 0.5. With U19C C24G A37U U47A the yeast fitness was 0.524. Variant U19A G50A G68C has a yeast fitness of no more than 0.5. Variant U19C C31U C33G G41A C55U C61A has a yeast fitness of no more than 0.5. For U19C A21C G39C C61U, the yeast fitness was no more than 0.5. With U19C C27U C29G C34A A42C A65G the yeast fitness was 0.541. In the case of U19C A21U C49U, the yeast fitness is reported as 0.966. Work on U19C G39A yielded a yeast fitness of 0.952. With U19C A43U C49U the yeast fitness was 0.698. In the case of U19C C33A, the yeast fitness is reported as 0.636. For U19C G25A A37U C62A U64C, the yeast fitness was no more than 0.5. Work on U19C A57G A70U yielded a yeast fitness of 0.601. Work on U19C G25C G58A yielded a yeast fitness of 0.625. Variant U19A C29A G67A has a yeast fitness of no more than 0.5. Work on U19C C24U C66U yielded a yeast fitness of 0.712. With U19A C24G C33G C34G G51A the yeast fitness was 0.531. U19C C24U C55U A57C showed a yeast fitness of no more than 0.5. In the case of U19C C55U, the yeast fitness is reported as 0.807. Work on U19C C55G yielded a yeast fitness of 0.676. Work on U19C C31G C62U yielded a yeast fitness of 0.702. Variant U19C C29U A42C A57G has a yeast fitness of 0.541. U19C C24A G58A C66U showed a yeast fitness of no more than 0.5. U19C A37G A65U showed a yeast fitness of 0.58. For U19A C24G C27U C30A G52C, the yeast fitness was 0.571. Work on U19A G44C yielded a yeast fitness of 0.971. U19C C31G showed a yeast fitness of 0.841. Work on U19C C31U yielded a yeast fitness of 0.986. Work on U19C A36U yielded a yeast fitness of 0.566. With U19A G67A the yeast fitness was 0.866. U19A C24U U64C showed a yeast fitness of 0.689. Work on U19C C24G C34A yielded a yeast fitness of no more than 0.5. Variant U19C G52A has a yeast fitness of 0.78. With U19C G52C the yeast fitness was 0.562. U19C C22G A70U showed a yeast fitness of 0.743. Work on U19A C27U C49U C55U yielded a yeast fitness of 0.525. U19C G38C G58C U64A showed a yeast fitness of no more than 0.5. Work on U19A G25C A43U yielded a yeast fitness of 0.657. With U19A G48C the yeast fitness was 0.861. U19A C34U A42U gave a yeast fitness of 0.543. In the case of U19C G41C A65G, the yeast fitness is reported as 0.663. For U19A C31G, the yeast fitness was 1.02. U19C A20G showed a yeast fitness of 0.964. In the case of U19C C22U C55U C61G, the yeast fitness is reported as no more than 0.5. For U19C C24G G50C, the yeast fitness was 0.768. In the case of U19C G39A G58A, the yeast fitness is reported as 0.613. U19C A43G gave a yeast fitness of 1.07. For U19C A43U, the yeast fitness was 1.03. Work on U19C A43C yielded a yeast fitness of 0.907. With U19C C22G C24A G39C A45C U47C the yeast fitness was 0.721.
